Source: ChEMBL document CHEMBL4725414, “Identification, Structure-Activity Relationship, and Biological Characterization of 2,3,4,5-Tetrahydro-1H-pyrido[4,3-b]indoles as a Novel Class of CFTR Potentiators” (J Med Chem, 2020)
Each block holds one molecule with its values, some of them ahead of it. Activity calls are given as the source filed them.

Columns and labels:
[1] = test system: Cystic fibrosis transmembrane conductance regulator (Homo sapiens), P13569 [G551D]; test: Potentiation of human CFTR G551D mutant expressed in rat FRT cells coexpressing HS-YFP assessed as increase in iodide influx at 20 uM pre-incubated for 15 to 30 mins in presence of forskolin by fluorescent method relative to forskolin alone; type: cell-based; details: time min 15-30
In short: (§1)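 HS-YFP iodide influx assay in FRT cells (F508del cells rescued 24 h at 32 °C; G551D cells not); 25 min with forskolin plus compound at fixed concentrations, then I⁻ injection (final 100 mM); quenching rate from linear fit of final 10 s of a 14 s reading; three concentrations tested on G551D cells; n = 9.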

[2] = test system: Cystic fibrosis transmembrane conductance regulator (Homo sapiens), P13569 [F508del]; test: Effect on processing/trafficking of CFTR F508 deletion mutant in primary HBE cells from F508del/F508del CF patient at 0.5 uM incubated for 24 hrs in presence of CFTR corrector ARN23765 by TEER/PD assay; type: cell-based
In short: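 Differentiated F508del/F508del primary bronchial epithelia grown at air–liquid interface 2–3 weeks; treated 24 h at 37 °C, 5% CO2 in culture medium with vehicle, corrector ARN23765 (10 nM) alone, or ARN23765 plus test compound (0.5 μM); TEER and PD measured, equivalent short-circuit current calculated; n = 9 (three experiments × three biological replicates).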

[3] = target: T1, Cystic fibrosis transmembrane conductance regulator (Homo sapiens, UniProt P13569); test: Potentiation of CFTR in primary human bronchial epithelial cells assessed as stimulation of CFTR-mediated chloride current at 100 uM in presence of CPT-cAMP by short-circuit current method; details: dose 1.0 µM, in the assay text read “at 1 uM” for “at 100 uM”
In short: (§2)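 Non-CF primary HBE cells on porous inserts, differentiated at air–liquid interface 2–3 weeks; Ussing chamber short-circuit current. Amiloride added to block ENaC; cells stimulated with submaximal CPT-cAMP, then increasing potentiator concentrations or potentiator then CPT-cAMP 5 μM and 100 μM; total CFTR current defined by CFTR inhibitor-172; n = 9 (three experiments × three replicates).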
Target sequence in this assay (P13569 whole entry, looked up): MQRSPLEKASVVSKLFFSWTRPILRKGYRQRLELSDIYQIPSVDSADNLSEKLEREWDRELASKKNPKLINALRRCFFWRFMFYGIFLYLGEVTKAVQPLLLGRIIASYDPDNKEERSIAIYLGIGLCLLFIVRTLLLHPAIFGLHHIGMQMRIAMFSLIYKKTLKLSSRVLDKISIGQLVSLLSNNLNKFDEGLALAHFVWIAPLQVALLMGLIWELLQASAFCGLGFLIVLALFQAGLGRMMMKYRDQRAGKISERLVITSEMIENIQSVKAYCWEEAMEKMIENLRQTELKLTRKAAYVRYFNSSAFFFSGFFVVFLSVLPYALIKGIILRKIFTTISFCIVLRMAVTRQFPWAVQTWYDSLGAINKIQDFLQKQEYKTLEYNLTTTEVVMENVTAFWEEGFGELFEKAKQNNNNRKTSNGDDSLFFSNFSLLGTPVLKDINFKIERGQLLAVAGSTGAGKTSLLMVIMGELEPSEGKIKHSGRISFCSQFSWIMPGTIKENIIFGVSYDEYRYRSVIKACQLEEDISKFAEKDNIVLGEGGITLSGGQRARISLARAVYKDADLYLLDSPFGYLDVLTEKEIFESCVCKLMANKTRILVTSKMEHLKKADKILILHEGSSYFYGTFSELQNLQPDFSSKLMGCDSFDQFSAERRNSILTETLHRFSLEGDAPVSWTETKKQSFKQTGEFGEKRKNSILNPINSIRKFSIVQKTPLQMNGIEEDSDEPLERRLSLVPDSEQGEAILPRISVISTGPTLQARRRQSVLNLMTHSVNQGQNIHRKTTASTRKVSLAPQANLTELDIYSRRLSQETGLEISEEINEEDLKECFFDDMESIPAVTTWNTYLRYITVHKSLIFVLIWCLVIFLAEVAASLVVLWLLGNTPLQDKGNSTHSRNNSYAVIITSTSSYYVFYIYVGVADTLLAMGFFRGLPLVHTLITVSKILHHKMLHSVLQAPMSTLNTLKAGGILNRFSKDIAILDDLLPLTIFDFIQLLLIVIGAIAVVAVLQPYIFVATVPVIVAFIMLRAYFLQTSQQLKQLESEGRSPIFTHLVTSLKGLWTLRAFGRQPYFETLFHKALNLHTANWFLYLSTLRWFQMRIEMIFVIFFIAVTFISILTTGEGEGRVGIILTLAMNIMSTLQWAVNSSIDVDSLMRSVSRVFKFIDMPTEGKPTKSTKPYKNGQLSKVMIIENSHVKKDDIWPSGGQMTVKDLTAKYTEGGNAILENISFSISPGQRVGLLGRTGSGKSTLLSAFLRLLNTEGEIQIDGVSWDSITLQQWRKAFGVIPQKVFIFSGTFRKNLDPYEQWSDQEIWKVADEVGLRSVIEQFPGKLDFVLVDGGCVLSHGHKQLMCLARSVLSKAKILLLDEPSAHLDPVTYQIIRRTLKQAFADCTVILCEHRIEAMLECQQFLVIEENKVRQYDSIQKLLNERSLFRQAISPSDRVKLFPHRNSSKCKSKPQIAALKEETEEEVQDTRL

[4] = test system: Cystic fibrosis transmembrane conductance regulator (Homo sapiens), P13569 [F508del]; test: Potentiation of human CFTR F508 deletion mutant expressed in rat FRT cells coexpressing HS-YFP assessed as increase in iodide influx at 5 uM pre-incubated for 15 to 30 mins in presence of forskolin by fluorescent method relative to forskolin alone; type: cell-based; details: filed as activator, time min 15-30
In short: (§3)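 Cells plated 50,000/well, assayed next day; F508del FRT cells first held 24 h at 32 °C to rescue trafficking. Washed in PBS, incubated 25 min with forskolin (20 μM) plus compound, then I⁻ solution injected (final 100 mM). YFP fluorescence (ex 500, em 535 nm) read for 14 s; initial slope from linear fit of final 10 s; dose–response, n = 9.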

[5] = test system: Cystic fibrosis transmembrane conductance regulator (Homo sapiens), P13569 [F508del]; test: Potentiation of human CFTR F508 deletion mutant expressed in rat FRT cells coexpressing HS-YFP assessed as increase in iodide influx at […] to 10 uM pre-incubated for 15 to 30 mins in presence of forskolin by fluorescent method relative to forskolin alone; type: cell-based; details: filed as activator, dose microM 0.256-10, time min 15-30; in short: as §3
[6] = test system: Cystic fibrosis transmembrane conductance regulator (Homo sapiens), P13569 [G551D]; test: Potentiation of human CFTR G551D mutant expressed in rat FRT cells coexpressing HS-YFP assessed as increase in iodide influx at 1.56 to 50 uM pre-incubated for 15 to 30 mins in presence of forskolin by fluorescent method relative to forskolin alone; type: cell-based; details: filed as activator, dose microM 1.56-50, time min 15-30; in short: as §3
[7] = test system: Cystic fibrosis transmembrane conductance regulator (Homo sapiens), P13569 [F508del]; test: Potentiation of human CFTR F508 deletion mutant expressed in CFBE41o cells coexpressing HS-YFP assessed as increase in CFTR-dependent iodide influx at 0.256 to 10 uM pre-incubated for 15 to 30 mins in presence of forskolin by fluorescent method relative to forskolin alone; details: filed as activator, dose microM 0.256-10, time min 15-30
[8] = test system: Cystic fibrosis transmembrane conductance regulator (Homo sapiens), P13569 [F508del]; test: Potentiation of human CFTR F508 deletion mutant expressed in rat FRT cells coexpressing HS-YFP assessed as increase in iodide influx pre-incubated for 15 to 30 mins in presence of forskolin by fluorescent method relative to forskolin alone; type: cell-based; details: time min 15-30
In short: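 Primary HTS: F508del-CFTR/HS-YFP FRT cells, rescued 24 h at 32 °C, were treated acutely (15–30 min) with single compound at 5 μM plus forskolin 10 μM, screened in duplicate. The HS-YFP quenching rate from iodide influx was expressed relative to forskolin-alone wells. Forskolin plus VX-770 1 μM served as positive control. The average of two rounds was scored, with hit threshold >185%.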

[9] = target: T1, Cystic fibrosis transmembrane conductance regulator; test: Potentiation of human CFTR F508 deletion mutant expressed in rat FRT cells coexpressing HS-YFP assessed as increase in iodide influx pre-incubated for 15 to 30 mins in presence of forskolin by fluorescent method; type: cell-based
Target sequence in this assay (P13569 as listed by the source): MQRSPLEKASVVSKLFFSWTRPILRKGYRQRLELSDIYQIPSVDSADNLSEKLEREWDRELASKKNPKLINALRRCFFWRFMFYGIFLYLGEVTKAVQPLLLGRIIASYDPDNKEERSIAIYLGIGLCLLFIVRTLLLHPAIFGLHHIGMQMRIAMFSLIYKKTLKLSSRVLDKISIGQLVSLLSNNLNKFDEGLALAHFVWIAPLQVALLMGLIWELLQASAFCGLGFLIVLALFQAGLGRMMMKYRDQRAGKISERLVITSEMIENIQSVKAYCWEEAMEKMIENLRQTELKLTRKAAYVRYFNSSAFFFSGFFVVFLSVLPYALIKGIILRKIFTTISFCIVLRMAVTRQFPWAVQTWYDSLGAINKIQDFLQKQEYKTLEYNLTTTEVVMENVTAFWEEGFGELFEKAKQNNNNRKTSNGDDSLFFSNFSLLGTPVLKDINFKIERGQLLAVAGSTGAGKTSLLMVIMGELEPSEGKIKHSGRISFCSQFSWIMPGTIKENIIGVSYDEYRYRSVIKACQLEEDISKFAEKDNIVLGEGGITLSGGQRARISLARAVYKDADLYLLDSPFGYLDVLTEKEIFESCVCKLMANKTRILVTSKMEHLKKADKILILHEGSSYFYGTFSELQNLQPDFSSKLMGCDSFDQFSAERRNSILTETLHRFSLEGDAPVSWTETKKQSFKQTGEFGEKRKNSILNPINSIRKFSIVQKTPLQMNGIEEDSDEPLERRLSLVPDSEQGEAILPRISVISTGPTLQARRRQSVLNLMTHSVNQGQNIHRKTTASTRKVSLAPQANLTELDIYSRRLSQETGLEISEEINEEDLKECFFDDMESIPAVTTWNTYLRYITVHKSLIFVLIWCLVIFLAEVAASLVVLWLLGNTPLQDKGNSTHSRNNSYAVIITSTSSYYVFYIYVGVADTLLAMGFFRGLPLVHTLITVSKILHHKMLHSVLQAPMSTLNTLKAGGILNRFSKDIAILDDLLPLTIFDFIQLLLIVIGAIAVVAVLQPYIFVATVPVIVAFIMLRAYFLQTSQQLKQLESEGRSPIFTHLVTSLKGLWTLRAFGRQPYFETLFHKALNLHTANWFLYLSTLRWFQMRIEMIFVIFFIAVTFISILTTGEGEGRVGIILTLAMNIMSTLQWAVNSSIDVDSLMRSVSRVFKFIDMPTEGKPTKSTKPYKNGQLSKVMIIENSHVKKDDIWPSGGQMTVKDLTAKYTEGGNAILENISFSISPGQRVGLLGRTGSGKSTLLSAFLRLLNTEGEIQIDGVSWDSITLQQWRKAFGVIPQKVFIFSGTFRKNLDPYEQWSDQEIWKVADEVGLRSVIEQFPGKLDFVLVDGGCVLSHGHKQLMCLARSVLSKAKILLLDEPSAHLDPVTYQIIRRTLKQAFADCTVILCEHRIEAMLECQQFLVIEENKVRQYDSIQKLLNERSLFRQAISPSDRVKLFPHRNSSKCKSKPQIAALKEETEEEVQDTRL

[10] = target: T1, Cystic fibrosis transmembrane conductance regulator; test: Potentiation of CFTR in primary human bronchial epithelial cells assessed as stimulation of CFTR-mediated chloride current at 0.5 to 5 uM in presence of CPT-cAMP and CFTR inhibitor-172 by short-circuit current method; details: dose microM 0.5-5; in short: as §2
Target sequence in this assay (P13569 whole entry, looked up): as the sequence (P13569 whole entry, looked up) above

[11] = target: T1, Cystic fibrosis transmembrane conductance regulator; test: Potentiation of CFTR in primary human bronchial epithelial cells assessed as stimulation of CFTR-mediated chloride current at 30 to […] uM in presence of CPT-cAMP by short-circuit current method; details: filed as activator, dose microM 30-50; in short: as §2
Target sequence in this assay (P13569 whole entry, looked up): as above

[12] = test system: Cystic fibrosis transmembrane conductance regulator (Homo sapiens), P13569 [F508del]; test: Potentiation of human CFTR F508 deletion mutant expressed in rat FRT cells coexpressing HS-YFP assessed as increase in iodide influx at 1 uM pre-incubated for 15 to 30 mins in presence of forskolin by fluorescent method relative to forskolin alone; type: cell-based; details: filed as activator, time min 15-30; in short: as §1
[13] = test system: Cystic fibrosis transmembrane conductance regulator (Homo sapiens), P13569 [G551D]; test: Potentiation of human CFTR G551D mutant expressed in rat FRT cells coexpressing HS-YFP assessed as increase in iodide influx at 5 uM pre-incubated for 15 to 30 mins in presence of forskolin by fluorescent method relative to forskolin alone; type: cell-based; details: filed as activator, time min 15-30; in short: as §1

Cystic fibrosis transmembrane conductance regulator (Homo sapiens), P13569 [G551D], sequence (P13569 whole entry G551D): as the sequence (P13569 whole entry, looked up) above, with G551D counted along it
Cystic fibrosis transmembrane conductance regulator (Homo sapiens), P13569 [F508del], sequence (P13569 as listed by the source): as the sequence (P13569 as listed by the source) above

SMILES: Cc1ccc(F)c2[nH]c3c(c12)CN(C(=O)c1cc(C(F)(F)F)[nH]n1)[C@H](C)C3
- Activity ([1]; filed as activator): Active
- Activity [2]: inactive
- fold change (FC) [3]: > 2

SMILES: CN(C)c1ccc2cc(C(=O)N3CCc4[nH]c5ccccc5c4C3)[nH]c2c1
- Activity [4]: Active
- Activity [5]: Active
- Activity [6]: Active
- Activity [7]: Dose-dependent effect

SMILES: Cc1ccc(F)c2[nH]c3c(c12)[C@H]1CC[C@@H](C3)N1C(=O)c1cc(C(F)(F)F)[nH]n1
- Emax [8]: inactive
- EC50 [9]: Not Active

SMILES: CC(C)(C)c1cc(C(C)(C)C)c(NC(=O)c2c[nH]c3ccccc3c2=O)cc1O
- Activity [12]: Active
- Activity [13]: Active
- Activity ([1]; filed as activator): Active

Results, then the molecule that gave them:

- Activity ([1]; filed as activator): Active
SMILES: O=C(c1cc(C(F)(F)F)[nH]n1)N1CCc2[nH]c3c(F)cccc3c2C1

- Activity [4]: Active
- Activity [5]: Active
- Activity [6]: Active
- Activity [7]: Dose-dependent effect
SMILES: O=C(c1cnn(-c2ccccc2)c1)N1CCc2[nH]c3ccccc3c2C1

- Activity ([1]; filed as activator): Active
SMILES: Cc1ccc(F)c2[nH]c3c(c12)CN(C(=O)c1cc(C(F)(F)F)[nH]n1)CC3

- Activity [4]: Active
- Activity [5]: Active
- Activity [6]: Active
- Activity [10]: inactive
- Activity [11]: Active
- Activity [1]: inactive
- Activity [7]: Dose-dependent effect
SMILES: COc1ccc2[nH]c3c(c2c1)CN(C(=O)c1cc(C(F)(F)F)[nH]n1)CC3

- Activity ([1]; filed as activator): Active
SMILES: COc1cc(F)c2[nH]c3c(c2c1)CN(C(=O)c1cc(C(F)(F)F)[nH]n1)CC3
